# According to ChEMBL document CHEMBL3120116, “Toward synthesis of third-generation spin-labeled podophyllotoxin derivatives using isocyanide multicomponent reactions” (Eur J Med Chem, 2014):
# Assays:
# Assay type in all cases: functional, cell-based
# KB = assay: Cytotoxicity against human KB cells after 72 hrs by SRB assay
# Procedure, shortened: (§1)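 Cells seeded at 3–5 × 10^3 per well in RPMI-1640 with 10% FBS containing graded sample concentrations, exposed 72 h. Attached cells fixed with cold 50% trichloroacetic acid 30 min, stained with 0.04% SRB 30 min, bound dye dissolved in 10 mM Tris-base, absorbance read at 515 nm. Triplicate experiments; IC50 reported. KBvin is a vincristine-selected MDR KB subline.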
# DU-145 = assay: Cytotoxicity against human DU145 cells after 72 hrs by SRB assay; procedure, shortened: as §1
# [1] = Cytotoxicity against human KBVIN cells after 72 hrs by SRB assay; procedure, shortened: as §1
# A549 = assay: Cytotoxicity against human A549 cells after 72 hrs by SRB assay; procedure, shortened: as §1
structure (smiles),measurement,setting,value
COc1cc([C@@H]2c3cc4c(cc3[C@@H](NC(=O)C(C)(C)OC(=O)C3=CC(C)(C)N([O])C3(C)C)[C@H]3COC(=O)[C@H]23)OCO4)cc(OC)c1OC,IC50,KB,2.32 µM
same,IC50,DU-145,2.39 µM
same,IC50,[1]; kbvin,2.55 µM
same,IC50,A549,2.38 µM
CCCC(C(=O)N[C@@H]1c2cc3c(cc2[C@@H](c2cc(OC)c(OC)c(OC)c2)[C@H]2C(=O)OC[C@@H]21)OCO3)N(CCC)C(=O)C1=CC(C)(C)N([O])C1(C)C (some centres undefined),IC50,KB,> 20 µM
same,IC50,DU-145,> 20 µM
same,IC50,[1]; kbvin,> 20 µM
same,IC50,A549,> 20 µM
CCCN(C(=O)C1=CC(C)(C)N([O])C1(C)C)C(C(=O)N[C@@H]1c2cc3c(cc2[C@@H](c2cc(OC)c(OC)c(OC)c2)[C@H]2C(=O)OC[C@@H]21)OCO3)c1ccccc1 (some centres undefined),IC50,KB,> 20 µM
same,IC50,DU-145,> 20 µM
same,IC50,[1]; kbvin,> 20 µM
same,IC50,A549,> 20 µM
CCCC(C(=O)N[C@@H]1c2cc3c(cc2[C@@H](c2cc(OC)c(OC)c(OC)c2)[C@H]2C(=O)OC[C@@H]21)OCO3)N(CCC)C(=O)C1=CC(C)(C)N([O])C(C)(C)C1 (some centres undefined),IC50,KB,> 20 µM
same,IC50,DU-145,> 20 µM
same,IC50,[1]; kbvin,> 20 µM
same,IC50,A549,> 20 µM
CCCN(C(=O)C1=CC(C)(C)N([O])C1(C)C)C(C(=O)N[C@@H]1c2cc3c(cc2[C@@H](c2cc(OC)c(OC)c(OC)c2)[C@H]2C(=O)OC[C@@H]21)OCO3)c1ccc(OC)cc1 (some centres undefined),IC50,KB,> 20 µM
same,IC50,DU-145,> 20 µM
same,IC50,[1]; kbvin,> 20 µM
same,IC50,A549,> 20 µM
CCCC(C(=O)N[C@@H]1c2cc3c(cc2[C@@H](c2cc(OC)c(OC)c(OC)c2)[C@H]2C(=O)OC[C@@H]21)OCO3)N(C(=O)C1=CC(C)(C)N([O])C1(C)C)C1CCCCC1 (some centres undefined),IC50,KB,9.35 µM
same,IC50,DU-145,11 µM
same,IC50,[1]; kbvin,8.83 µM
same,IC50,A549,8.98 µM
CCCN(C(=O)C1=CC(C)(C)N([O])C(C)(C)C1)C(C)(C)C(=O)N[C@@H]1c2cc3c(cc2[C@@H](c2cc(OC)c(OC)c(OC)c2)[C@H]2C(=O)OC[C@@H]21)OCO3,IC50,KB,> 20 µM
same,IC50,DU-145,> 20 µM
same,IC50,[1]; kbvin,> 20 µM
same,IC50,A549,> 20 µM
COc1ccc(C(OC(=O)C2=CC(C)(C)N([O])C2(C)C)C(=O)N[C@@H]2c3cc4c(cc3[C@@H](c3cc(OC)c(OC)c(OC)c3)[C@H]3C(=O)OC[C@@H]32)OCO4)cc1 (some centres undefined),IC50,KB,0.6 µM
same,IC50,DU-145,0.63 µM
same,IC50,[1]; kbvin,0.73 µM
same,IC50,A549,0.75 µM
CCCC(C(=O)N[C@@H]1c2cc3c(cc2[C@@H](c2cc(OC)c(OC)c(OC)c2)[C@H]2C(=O)OC[C@@H]21)OCO3)N(CCC)C(=O)C1CC(C)(C)N([O])C(C)(C)C1 (some centres undefined),IC50,KB,> 20 µM
same,IC50,DU-145,> 20 µM
same,IC50,[1]; kbvin,> 20 µM
same,IC50,A549,> 20 µM
CCCN(C(=O)C1=CC(C)(C)N([O])C1(C)C)C(C)(C)C(=O)N[C@@H]1c2cc3c(cc2[C@@H](c2cc(OC)c(OC)c(OC)c2)[C@H]2C(=O)OC[C@@H]21)OCO3,IC50,KB,> 20 µM
same,IC50,DU-145,> 20 µM
same,IC50,[1]; kbvin,> 20 µM
same,IC50,A549,> 20 µM
CCCC(OC(=O)C1=CC(C)(C)N([O])C(C)(C)C1)C(=O)N[C@@H]1c2cc3c(cc2[C@@H](c2cc(OC)c(OC)c(OC)c2)[C@H]2C(=O)OC[C@@H]21)OCO3 (some centres undefined),IC50,KB,6.88 µM
same,IC50,DU-145,7.27 µM
same,IC50,[1]; kbvin,8.35 µM
same,IC50,A549,9.05 µM
COc1cc([C@@H]2c3cc4c(cc3[C@@H](NC(=O)C(c3ccccc3)N(C(=O)C3CC(C)(C)N([O])C(C)(C)C3)c3ccccc3)[C@H]3COC(=O)[C@H]23)OCO4)cc(OC)c1OC (some centres undefined),IC50,KB,5.94 µM
same,IC50,DU-145,6.08 µM
same,IC50,[1]; kbvin,6.45 µM
same,IC50,A549,6.1 µM
CCCC(C(=O)N[C@@H]1c2cc3c(cc2[C@@H](c2cc(OC)c(OC)c(OC)c2)[C@H]2C(=O)OC[C@@H]21)OCO3)N(C(=O)C1=CC(C)(C)N([O])C1(C)C)C(C)(C)C (some centres undefined),IC50,KB,> 20 µM
same,IC50,DU-145,> 20 µM
same,IC50,[1]; kbvin,> 20 µM
same,IC50,A549,> 20 µM
CCCN(C(=O)C1=CC(C)(C)N([O])C1(C)C)C1(C(=O)N[C@@H]2c3cc4c(cc3[C@@H](c3cc(OC)c(OC)c(OC)c3)[C@H]3C(=O)OC[C@@H]32)OCO4)CCCCC1,IC50,KB,> 20 µM
same,IC50,DU-145,> 20 µM
same,IC50,[1]; kbvin,> 20 µM
same,IC50,A549,> 20 µM
COc1cc([C@@H]2c3cc4c(cc3[C@@H](O[C@@H]3O[C@@H]5CO[C@@H](C)O[C@H]5[C@H](O)[C@H]3O)[C@H]3COC(=O)[C@H]23)OCO4)cc(OC)c1O [ETOPOSIDE],IC50,"[1]; Homo sapiens, KBVIN, 72 h",> 20 µM
COc1cc([C@@H]2c3cc4c(cc3[C@@H](NC(=O)C(Cc3ccccc3)OC(=O)C3=CC(C)(C)N([O])C3(C)C)[C@H]3COC(=O)[C@H]23)OCO4)cc(OC)c1OC (some centres undefined),IC50,KB,6.53 µM
same,IC50,DU-145,6.82 µM
same,IC50,[1]; kbvin,7.71 µM
same,IC50,A549,7.68 µM
COc1cc([C@@H]2c3cc4c(cc3[C@@H](NC(=O)C(OC(=O)C3=CC(C)(C)N([O])C3(C)C)c3ccc5c(c3)OCO5)[C@H]3COC(=O)[C@H]23)OCO4)cc(OC)c1OC (some centres undefined),IC50,KB,1.12 µM
same,IC50,DU-145,1.37 µM
same,IC50,[1]; kbvin,2.03 µM
same,IC50,A549,1.46 µM
COc1cc([C@@H]2c3cc4c(cc3[C@@H](NC(=O)C3(OC(=O)C5=CC(C)(C)N([O])C5(C)C)CCCCC3)[C@H]3COC(=O)[C@H]23)OCO4)cc(OC)c1OC,IC50,KB,9.24 µM
same,IC50,DU-145,8.74 µM
same,IC50,[1]; kbvin,13.7 µM
same,IC50,A549,9.52 µM
CCCC(OC(=O)C1CC(C)(C)N([O])C(C)(C)C1)C(=O)N[C@@H]1c2cc3c(cc2[C@@H](c2cc(OC)c(OC)c(OC)c2)[C@H]2C(=O)OC[C@@H]21)OCO3 (some centres undefined),IC50,KB,6.58 µM
same,IC50,DU-145,7.13 µM
same,IC50,[1]; kbvin,7.96 µM
same,IC50,A549,8.82 µM
CCCC(OC(=O)C1=CC(C)(C)N([O])C1(C)C)C(=O)N[C@@H]1c2cc3c(cc2[C@@H](c2cc(OC)c(OC)c(OC)c2)[C@H]2C(=O)OC[C@@H]21)OCO3 (some centres undefined),IC50,KB,7.12 µM
same,IC50,DU-145,7.07 µM
same,IC50,[1]; kbvin,8.88 µM
same,IC50,A549,8.86 µM
COc1cc([C@@H]2c3cc4c(cc3[C@@H](NC(=O)C(OC(=O)C3=CC(C)(C)N([O])C3(C)C)c3ccco3)[C@H]3COC(=O)[C@H]23)OCO4)cc(OC)c1OC (some centres undefined),IC50,KB,7.12 µM
same,IC50,DU-145,6.55 µM
same,IC50,[1]; kbvin,7.35 µM
same,IC50,A549,7.38 µM
CCCC(C(=O)N[C@@H]1c2cc3c(cc2[C@@H](c2cc(OC)c(OC)c(OC)c2)[C@H]2C(=O)OC[C@@H]21)OCO3)N(C(=O)C1=CC(C)(C)N([O])C1(C)C)c1ccccc1 (some centres undefined),IC50,KB,8.49 µM
same,IC50,DU-145,9.78 µM
same,IC50,[1]; kbvin,7.47 µM
same,IC50,A549,8.4 µM
COc1cc([C@@H]2c3cc4c(cc3[C@@H](NC(=O)C(OC(=O)C3=CC(C)(C)N([O])C3(C)C)c3ccccc3)[C@H]3COC(=O)[C@H]23)OCO4)cc(OC)c1OC (some centres undefined),IC50,KB,> 20 µM
same,IC50,DU-145,> 20 µM
same,IC50,[1]; kbvin,> 20 µM
same,IC50,A549,> 20 µM
